Test results reported in ChEMBL document CHEMBL1135402, “New serotonin 5-HT(2A), 5-HT(2B), and 5-HT(2C) receptor antagonists: synthesis, pharmacology, 3D-QSAR, and molecular modeling of (aminoalkyl)benzo and heterocycloalkanones” (J Med Chem, 2002).

What was measured:
[1] = biological target: Serotonin receptor 2a and 2c (5HT2A and 5HT2C) (Rattus norvegicus) (UniProt P08909+P14842); test: Selectivity ratio towards Ki of 5-hydroxytryptamine 2A receptor to 5-hydroxytryptamine 2C receptor; assay type: protein assay
[2] = biological target: T1, 5-hydroxytryptamine receptor 2A (Rattus norvegicus, UniProt P14842); test: Inhibitory constant on 5-hydroxytryptamine 2A receptor of Rat frontal cortex; assay type: tissue-based
[3] = biological target: T1, 5-hydroxytryptamine receptor 2A; test: Negative log concentration of antagonist on 5-hydroxytryptamine 2A receptor in rat thoracic aorta; assay type: functional, tissue-based; details: read-out: pA2 (converted)
[4] = biological target: T2, 5-hydroxytryptamine receptor 2C (Homo sapiens, UniProt P28335); test: Inhibitory constant on human 5-hydroxytryptamine 2C receptor transfected in to HeLa cells; assay type: cell-based
T2 sequence (P28335 whole entry): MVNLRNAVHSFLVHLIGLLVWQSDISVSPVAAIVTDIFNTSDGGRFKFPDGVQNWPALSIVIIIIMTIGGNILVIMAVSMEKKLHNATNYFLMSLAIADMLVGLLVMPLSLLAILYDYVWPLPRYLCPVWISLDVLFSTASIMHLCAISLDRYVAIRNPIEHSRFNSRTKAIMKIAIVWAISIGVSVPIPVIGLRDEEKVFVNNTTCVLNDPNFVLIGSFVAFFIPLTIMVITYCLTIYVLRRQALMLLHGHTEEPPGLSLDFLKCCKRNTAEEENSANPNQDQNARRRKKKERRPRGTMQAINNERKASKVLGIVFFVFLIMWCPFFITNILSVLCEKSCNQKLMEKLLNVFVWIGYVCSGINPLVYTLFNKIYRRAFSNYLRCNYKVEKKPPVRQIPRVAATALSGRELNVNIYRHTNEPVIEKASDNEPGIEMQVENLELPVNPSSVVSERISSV
Method in brief: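 HeLa cells stably expressing cloned human 5-HT2C, grown 24 h in dialyzed FCS; membranes as for human 5-HT2A. [3H]mesulergine (2 nM final) competition, nonspecific with 1 μM mianserine, 1 h at room temperature; GF/B filtration, scintillation counting. Ki via Cheng–Prusoff.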

[5] = biological target: 5-hydroxytryptamine receptor 2A (Homo sapiens, UniProt P28223); test: Inhibitory constant for human 5-hydroxytryptamine 2A receptor transfected in to CHO cells; assay type: cell-based
Method in brief: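 CHO cells stably expressing cloned human 5-HT2A, grown 24 h in dialyzed FCS before harvest; membranes in 50 mM Tris-HCl pH 7.5. […] Ki from IC50 by Cheng–Prusoff.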

[6] = biological target: 5-hydroxytryptamine receptor 2C (Bos taurus); test: Inhibitory constant was determined on 5-hydroxytryptamine 2C receptor of Bovine choroid plexus
[7] = biological target: T3, 5-hydroxytryptamine receptor 2B (Rattus norvegicus, UniProt P30994); test: Antagonistic activity on 5-hydroxytryptamine 2B receptor of Rat stomach fundus;ND is not determined; assay type: functional, tissue-based; details: read-out: pA2 (converted)
Method in brief: (§1)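 Rat stomach fundus strips equilibrated 1 h under 1 g load; isometric contractions to cumulative 5-HT (0.01 nM–10 μM) in organ bath. Control curves, then antagonist preincubated before test curve; pA2 from EC50 shift at one antagonist concentration, […].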

[8] = biological target: T1, 5-hydroxytryptamine receptor 2A; test: Negative log concentration of antagonistic compound was determined on 5-hydroxytryptamine 2A receptor of Rat thoracic aorta; assay type: functional, tissue-based; details: read-out: pA2 (converted)
Method in brief: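 Denuded thoracic aorta rings (4 mm) from male Sprague–Dawley rats (250–350 g), 2 g tension in Krebs organ bath; isometric contraction. Sensitized with 10 μM 5-HT, then cumulative 5-HT curves (30 nM–100 μM) alternating with 60 min equilibration; two matching control runs, then antagonist added 20 min before end of equilibration. Single-concentration method: […].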

[9] = biological target: T3, 5-hydroxytryptamine receptor 2B; test: Negative log concentration of antagonistic compound was determined on 5-hydroxytryptamine 2B receptor of Rat stomach fundus; assay type: functional, tissue-based; details: read-out: pA2 (converted); method in brief: as §1

T1 sequence (P14842 whole entry): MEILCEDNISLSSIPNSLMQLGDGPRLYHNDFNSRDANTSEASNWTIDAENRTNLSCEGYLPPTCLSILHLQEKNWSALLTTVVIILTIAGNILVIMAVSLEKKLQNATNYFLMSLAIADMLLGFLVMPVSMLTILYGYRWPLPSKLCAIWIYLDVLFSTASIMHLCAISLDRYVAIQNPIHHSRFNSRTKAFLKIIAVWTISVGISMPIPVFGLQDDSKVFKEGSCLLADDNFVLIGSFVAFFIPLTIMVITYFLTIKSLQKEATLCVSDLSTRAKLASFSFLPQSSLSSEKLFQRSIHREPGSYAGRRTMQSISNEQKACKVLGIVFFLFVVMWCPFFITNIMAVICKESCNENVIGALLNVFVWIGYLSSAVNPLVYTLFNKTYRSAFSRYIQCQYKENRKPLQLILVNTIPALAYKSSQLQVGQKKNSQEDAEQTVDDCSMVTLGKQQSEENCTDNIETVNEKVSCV
Chain of Serotonin receptor 2a and 2c (5HT2A and 5HT2C) (Rattus norvegicus) (P08909 whole entry, looked up): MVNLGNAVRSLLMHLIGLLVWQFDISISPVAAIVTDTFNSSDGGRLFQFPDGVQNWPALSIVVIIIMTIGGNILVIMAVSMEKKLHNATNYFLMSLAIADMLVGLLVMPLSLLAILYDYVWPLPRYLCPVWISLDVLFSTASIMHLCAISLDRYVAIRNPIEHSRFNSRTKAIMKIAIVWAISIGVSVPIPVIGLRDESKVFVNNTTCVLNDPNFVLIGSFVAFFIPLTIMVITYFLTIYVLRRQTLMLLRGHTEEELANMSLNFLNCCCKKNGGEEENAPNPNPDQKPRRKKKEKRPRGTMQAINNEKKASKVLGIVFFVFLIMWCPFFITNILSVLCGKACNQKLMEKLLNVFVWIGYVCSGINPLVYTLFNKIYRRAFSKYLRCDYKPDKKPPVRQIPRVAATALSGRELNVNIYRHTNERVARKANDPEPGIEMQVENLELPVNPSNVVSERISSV
Chain of Serotonin receptor 2a and 2c (5HT2A and 5HT2C) (Rattus norvegicus) (P14842 whole entry, looked up): as the sequence (P14842 whole entry) above
Chain of 5-hydroxytryptamine receptor 2A (Homo sapiens, UniProt P28223) (P28223 whole entry): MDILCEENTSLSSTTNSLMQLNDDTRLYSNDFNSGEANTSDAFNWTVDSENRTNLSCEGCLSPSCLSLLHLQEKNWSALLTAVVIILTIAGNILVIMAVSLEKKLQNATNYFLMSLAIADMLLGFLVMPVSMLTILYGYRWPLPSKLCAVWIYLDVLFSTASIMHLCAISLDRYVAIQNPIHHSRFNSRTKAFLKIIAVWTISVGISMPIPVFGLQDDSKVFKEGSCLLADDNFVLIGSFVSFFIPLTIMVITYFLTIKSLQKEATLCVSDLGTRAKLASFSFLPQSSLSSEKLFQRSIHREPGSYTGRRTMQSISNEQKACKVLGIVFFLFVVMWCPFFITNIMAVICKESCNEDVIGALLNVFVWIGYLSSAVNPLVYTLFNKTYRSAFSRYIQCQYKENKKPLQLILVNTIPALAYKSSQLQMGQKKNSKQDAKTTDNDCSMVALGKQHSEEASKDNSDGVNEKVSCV
T3 sequence (P30994 whole entry): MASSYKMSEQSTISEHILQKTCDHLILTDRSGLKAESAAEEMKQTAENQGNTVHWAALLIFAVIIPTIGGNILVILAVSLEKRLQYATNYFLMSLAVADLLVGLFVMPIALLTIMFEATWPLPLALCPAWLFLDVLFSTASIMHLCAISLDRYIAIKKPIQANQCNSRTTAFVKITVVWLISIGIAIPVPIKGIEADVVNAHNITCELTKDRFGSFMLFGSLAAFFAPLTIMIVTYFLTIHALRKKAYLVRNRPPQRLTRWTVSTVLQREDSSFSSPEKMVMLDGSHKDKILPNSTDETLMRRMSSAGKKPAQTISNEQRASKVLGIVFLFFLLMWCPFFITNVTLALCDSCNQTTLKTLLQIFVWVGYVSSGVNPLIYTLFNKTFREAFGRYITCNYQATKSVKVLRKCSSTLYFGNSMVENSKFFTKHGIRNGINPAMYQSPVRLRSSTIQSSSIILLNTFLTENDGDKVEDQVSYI

Ratio [1]	Ki [2] [nM]	Kb [3] [nM]	SMILES	further results
44			O=C1CC(CN2CCC(c3noc4cc(F)ccc34)CC2)Cc2sccc21 (racemic) [listing 1 of 2 here]	
25			O=C(CCCCN1CCN(CC2CC(=O)c3ccoc3C2)CC1)c1ccc(F)cc1 (configuration not stated)	
89	4.27		CCc1c(C)[nH]c2c1C(=O)CC(CN1CCC(c3noc4cc(F)ccc34)CC1)C2 (configuration not stated)	
29		33.9	O=C(c1ccc(F)cc1)C1CCN(CCC2CCc3ccccc3C2=O)CC1 (configuration not stated)	
		148	O=C(CCCN1CCN(CCC2CCc3sccc3C2=O)CC1)c1ccc(F)cc1 (configuration not stated)	
13			CCc1c(C)[nH]c2c1C(=O)CC(CN1CCN(c3ccccc3OC)CC1)C2 (configuration not stated)	
4.1	8.71		CCc1c(C)[nH]c2c1C(=O)CC(CN1CCC(C(=O)c3ccc(F)cc3)CC1)C2 (configuration not stated)	
18	19.5	26.3	O=C(c1ccc(F)cc1)C1CCN(CCC2CCc3occc3C2=O)CC1 (configuration not stated)	
		617	COc1ccccc1N1CCN(CC2CC(=O)c3ccccc32)CC1 (configuration not stated)	
1.9			COc1ccccc1N1CCN(CC2CC(=O)c3c([nH]c4ccccc34)C2)CC1 (configuration not stated)	
0.26	912		CCc1c(C)[nH]c2c1C(=O)CC(CN1CCN(CCCC(=O)c3ccc(F)cc3)CC1)C2 (configuration not stated)	
1.5	195	158	COc1ccccc1N1CCN(CCC2Cc3ccccc3C2=O)CC1 (configuration not stated)	
		1.2	O=C(c1ccc(F)cc1)C1CCN(CCC2Cc3sccc3C2=O)CC1 (configuration not stated)	
	11.7		O=C1CC(CN2CCC(c3noc4cc(F)ccc34)CC2)Cc2sccc21 (stereo in doubt; (-)18h)	
33			O=C(CCCN1CCN(CC2CC(=O)c3ccoc3C2)CC1)c1ccc(F)cc1 (configuration not stated)	
		1260	COc1ccccc1N1CCN(CC2CC(=O)c3ccsc3C2)CC1 (configuration not stated)	
65	1.07	0.562	O=C1c2ccoc2CCC1CCN1CCC(c2noc3cc(F)ccc23)CC1 (configuration not stated)	Ki [4]: 34.7 nM; Ki [5]: 0.724 nM
616		52.5	O=C1CC(CN2CCC(C(=O)c3ccc(F)cc3)CC2)Cc2occc21 (configuration not stated)	
		112	COc1ccccc1N1CCN(CCC2CCc3sccc3C2=O)CC1 (configuration not stated)	
		15.1	O=C1CC(CN2CCC(C(=O)c3ccc(F)cc3)CC2)Cc2sccc21 (configuration not stated)	
36	53.7		O=C(CCCN1CCN(CCC2Cc3cc(F)ccc3C2=O)CC1)c1ccc(F)cc1 (configuration not stated)	
46		44.7	O=C(CCCN1CCN(CCC2CCc3ccccc3C2=O)CC1)c1ccc(F)cc1 (configuration not stated)	
		0.741	O=C1CC(CN2CCC(c3noc4cc(F)ccc34)CC2)Cc2sccc21 (racemic) [listing 2 of 2 here]	Log Ki [6]: -6.69
1	> 10000		COc1ccccc1N1CCN(CC2CC(=O)c3ccoc3C2)CC1 (configuration not stated)	
1440			O=C1CC(CN2CCN(c3ccccc3)CC2)Cc2occc21 (configuration not stated)	

Ratio [1]	Ki [2] [nM]	Kb [3] [nM]	SMILES	further results
		0.955	O=C(c1ccc(F)cc1)C1CCN(CCC2CCc3sccc3C2=O)CC1 (configuration not stated)	
89	355	676	O=C1c2ccoc2CCC1CCN1CCN(c2ccccn2)CC1 (configuration not stated)	
		23.4	O=C(CCCN1CCN(CCC2Cc3sccc3C2=O)CC1)c1ccc(F)cc1 (configuration not stated)	
5.5		331	COc1ccccc1N1CCN(CC2CC(=O)c3ccccc3C2)CC1 (configuration not stated)	
	2.69		O=C1CC(CN2CCC(c3noc4cc(F)ccc34)CC2)Cc2ccccc21 (configuration not stated)	
31			O=C(c1ccc(F)cc1)C1CCN(CCC2CCc3ccsc3C2=O)CC1 (configuration not stated)	Kb [7]: 331 nM
		7.59	O=C(c1ccc(F)cc1)C1CCN(CCC2Cc3ccccc3C2=O)CC1 (configuration not stated)	
		7.41	O=C1CC(CN2CCC(C(=O)c3ccc(F)cc3)CC2)c2ccccc21 (configuration not stated)	
36			O=C1CC(CN2CCC(c3noc4cc(F)ccc34)CC2)Cc2[nH]c3ccccc3c21 (configuration not stated)	Ki [4]: 27.5 nM; Ki [5]: 1.17 nM
2950		11.2	O=C1CC(CN2CCC(c3noc4cc(F)ccc34)CC2)Cc2occc21 (configuration not stated)	Ki [4]: 3980 nM
10			O=C1c2sccc2CCC1CCN1CCC(c2noc3cc(F)ccc23)CC1 (configuration not stated)	
		13.8	O=C1CC(CN2CCC(C(=O)c3ccc(F)cc3)CC2)Cc2ccccc21 (configuration not stated)	
		0.135	O=C1c2ccsc2CCC1CCN1CCC(c2noc3cc(F)ccc23)CC1 (configuration not stated)	
9.8	174	490	O=C1c2ccsc2CCC1CCN1CCN(c2ccccn2)CC1 (configuration not stated)	
2.5			CCc1c(C)[nH]c2c1C(=O)C(CCN1CCN(c3ccccc3OC)CC1)CC2 (configuration not stated)	Kb [8]: 31.6 nM
	11.5		O=C1CC(CN2CCC(c3noc4cc(F)ccc34)CC2)Cc2sccc21 (single isomer, unassigned; (+))	
65			O=C1CC(CN2CCC(C(=O)c3ccc(F)cc3)CC2)Cc2[nH]c3ccccc3c21 (configuration not stated)	
		16.2	O=C(CCCN1CCN(CC2CC(=O)c3ccsc3C2)CC1)c1ccc(F)cc1 (configuration not stated)	
		178	O=C(c1ccc(F)cc1)C1CCN(CCC2CCCc3ccccc3C2=O)CC1 (configuration not stated)	
50		50.1	O=C(CCCN1CCN(CCC2Cc3ccccc3C2=O)CC1)c1ccc(F)cc1 (configuration not stated)	Ki [4]: > 10000 nM; Ki [5]: 67.6 nM
1780		53.7	O=C(CCCN1CCN(CC2CC(=O)c3ccccc3C2)CC1)c1ccc(F)cc1 (configuration not stated)	Ki [5]: 115 nM
5.8		191	COc1ccccc1N1CCN(CCC2CCc3ccccc3C2=O)CC1 (configuration not stated)	
		63.1	O=C(CCCN1CCN(CC2CC(=O)c3ccccc32)CC1)c1ccc(F)cc1 (configuration not stated)	
3	191	501	COc1ccccc1N1CCN(CCC2CCc3occc3C2=O)CC1 (configuration not stated)	
219		7.59	O=C(c1ccc(F)cc1)C1CCN(CCC2Cc3cc(F)ccc3C2=O)CC1 (configuration not stated)	

SMILES	Ratio [1]	Ki [2] [nM]	Kb [3] [nM]	further results
O=C1CC(CN2CCN(c3ccccn3)CC2)c2ccccc21 (configuration not stated)	0.027	> 10000		
O=C1CC(CN2CCN(c3ncccn3)CC2)Cc2occc21 (configuration not stated)	1	> 10000		Kb [9]: 977 nM
